Data published in ChEMBL document CHEMBL1138269, “Antimicrobial lexitropsins containing amide, amidine, and alkene linking groups” (J Med Chem, 2007).
In brackets after ≈: the same amount, converted by molar mass. Activity calls are given as the source filed them. The calls are words filed in the database; no cut-off is given here.

Tests used:
[1] = test system: Staphylococcus aureus; experiment: Antibacterial activity against methicillin-sensitive Staphylococcus aureus NCTC 6571; assay type: functional; conditions: Staphylococcus aureus, NCTC 6571; read-out: MIC
In short: (§1)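 Broth microdilution in Mueller-Hinton broth. Samples were dissolved in sterile water to 200 µg mL-1 as the working solution and doubling dilutions were made across rows. Plates were incubated at 37 °C and inspected visually, with resazurin added as growth indicator. MIC reported in µg mL-1.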

[2] = test system: Enterococcus faecalis; experiment: Antibacterial activity against Streptococcus faecalis NCTC 775; assay type: functional; conditions: Enterococcus faecalis, NCTC 775; read-out: MIC; in short: as §1
[3] = test system: Mycolicibacterium fortuitum; experiment: Antibacterial activity against Mycobacterium fortuitum NCTC 10394; assay type: functional; in short: as §1
[4] = test system: Aspergillus niger; experiment: Antifungal activity against Aspergillus niger IMI 149007; assay type: functional
In short: (§2)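 Antifungal microdilution in Sabouraud broth. Test sample at 200 µg mL-1 working solution in sterile water was serially doubled down successive rows. Incubation was at 25 °C, followed by visual growth check and addition of resazurin indicator. Read-out is MIC in µg mL-1.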

[5] = test system: Candida albicans; experiment: Antifungal activity against Candida albicans NCPF 3179; assay type: functional; conditions: Candida albicans; read-out: MIC; in short: as §2
[6] = test system: Staphylococcus aureus; experiment: Antibacterial activity against methicillin-resistant Staphylococcus aureus clinical isolate 1; assay type: functional
In short: (§3)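 Broth microdilution MIC against clinical S. aureus isolates (incl. MRSA), run per NCCLS guidelines in 96-well plates. Test sample dissolved in sterile water to a 200 µg mL-1 working concentration, then doubling dilutions in Mueller-Hinton broth. Incubated at 37 °C, growth read visually plus resazurin indicator. MIC reported in µg/mL.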

[7] = test system: Staphylococcus aureus; experiment: Antibacterial activity against methicillin-resistant Staphylococcus aureus clinical isolate 2; assay type: functional; in short: as §3
[8] = test system: Staphylococcus aureus; experiment: Antibacterial activity against methicillin-resistant Staphylococcus aureus clinical isolate 3; assay type: functional; in short: as §3
[9] = test system: Staphylococcus aureus; experiment: Antibacterial activity against methicillin-resistant Staphylococcus aureus clinical isolate 4; assay type: functional; in short: as §3
[10] = test system: Staphylococcus aureus; experiment: Antibacterial activity against methicillin-resistant Staphylococcus aureus clinical isolate 5; assay type: functional; in short: as §3
[11] = test system: Staphylococcus aureus; experiment: Antibacterial activity against Staphylococcus aureus LS1 in mouse at 20 mg/kg, ip; assay type: functional, organism-based; parameters: dose 20 mg/kg
In short: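 Mice of 18-22 g, five per group, were inoculated intravenously with 50 million cfu of S. aureus LS-1, which causes bacteraemia and then joint localization within 3-4 days. A single dose (groups at 60, 40, 20 or 10 mg/kg) was given iv or ip. Joint inflammation was scored, with caliper measurement of affected joint diameter.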

[12] = test system: HS27; experiment: Cytotoxicity against human HS27 cells; assay type: cell-based
[13] = test system: L929; experiment: Cytotoxicity against mouse L929 cells; assay type: cell-based

Row | SMILES | MIC [1] [µg/mL] | MIC [2] [µg/mL] | MIC [3] [µg/mL] | MIC [4] [µg/mL] | MIC [5] [µg/mL] | MIC [6] [µg/mL] | MIC [7] [µg/mL] | MIC [8] [µg/mL] | MIC [9] [µg/mL] | MIC [10] [µg/mL] | Activity [11] | Activity [12] | Activity [13]
1 | CN(C)CCCNC(=O)c1cc(NC(=O)c2cc(NC(=O)c3cc(/C=C/c4ccc([N+](=O)[O-])cc4)cn3C)cn2C)cn1C | 50 (≈ 83.2 µM) | 50 (≈ 83.2 µM) | > 50 | > 50 | > 50 | > 64 | > 64 | > 64 | > 64 | > 64 |  |  | 
2 | CC(=N)Nc1cc(C(=O)Nc2cc(C(=O)Nc3cc(C(=O)NCCCN4CCOCC4)n(C)c3)n(C)c2)n(C)c1 | > 50 | > 50 | > 50 | > 50 | > 50 | > 64 | > 64 | > 64 | > 64 | > 64 |  |  | 
3 | CN(C)CCCNC(=O)c1cc(NC(=O)c2cc(NC(=O)c3ccc(/C=C/c4ccncc4)cc3)cn2C)cn1C | 50 (≈ 90.3 µM) | 25 (≈ 45.2 µM) | > 50 | > 50 | > 50 | 16 (≈ 28.9 µM) | 32 (≈ 57.8 µM) | 64 (≈ 116 µM) | > 64 | > 64 |  |  | 
4 | Cn1cc(NC(=O)c2cc(NC(=O)c3cc(NC(=O)c4cccc(Cl)c4)cn3C)cn2C)cc1C(=O)NCCc1ccccn1 | > 50 | > 50 | > 50 | > 50 | > 50 | > 64 | > 64 | > 64 | > 64 | > 64 |  |  | 
5 | CC(C)c1sc(NC(=O)c2cc(NC(=O)c3cc(NC(=O)c4ccc5c(c4)OCO5)cn3C)cn2C)nc1C(=O)NCCCN(C)C | 13 (≈ 19.6 µM) | 25 (≈ 37.7 µM) | > 50 | > 50 | > 50 | 8 (≈ 12.1 µM) | 64 (≈ 96.6 µM) | 64 (≈ 96.6 µM) | 64 (≈ 96.6 µM) | 64 (≈ 96.6 µM) |  |  | 
6 | CC(C)c1sc(NC(=O)c2cc(NC(=O)c3cc(NC(=O)c4cccc(Cl)c4)cn3C)cn2C)nc1C(=O)NCCCN(C)C | 13 (≈ 19.9 µM) | 6 (≈ 9.19 µM) | > 50 | > 50 | > 50 | 11 (≈ 16.8 µM) | 11 (≈ 16.8 µM) | 11 (≈ 16.8 µM) | 0.5 (≈ 0.765 µM) | 2 (≈ 3.06 µM) |  |  | 
7 | Cn1cc(NC(=O)c2cc(NC(=O)c3ccc(/C=C/c4cccnc4)cc3)cn2C)cc1C(=O)NCCN1CCOCC1 | 35 (≈ 60.2 µM) | 35 (≈ 60.2 µM) | > 50 | > 50 | > 50 | 2 (≈ 3.44 µM) | 8 (≈ 13.8 µM) | 4 (≈ 6.88 µM) | 8 (≈ 13.8 µM) | 1 (≈ 1.72 µM) |  |  | 
8 | Cn1cccc1/C=C/c1ccc(C(=O)Nc2cc(C(=O)Nc3cc(C(=O)NCCN4CCOCC4)n(C)c3)n(C)c2)cc1 | 3 (≈ 5.14 µM) | 13 (≈ 22.3 µM) | > 50 | > 50 | > 50 | 4 (≈ 6.85 µM) | 16 (≈ 27.4 µM) | 16 (≈ 27.4 µM) | 16 (≈ 27.4 µM) | 16 (≈ 27.4 µM) |  |  | 
9 | Cn1cc(NC(=O)c2cc(NC(=O)c3csc(/C=C/c4ccc5ccccc5n4)n3)cn2C)cc1C(=O)NCCN1CCOCC1 | 3 (≈ 4.7 µM) | 25 (≈ 39.1 µM) | > 50 | > 50 | > 50 | 8 (≈ 12.5 µM) | 8 (≈ 12.5 µM) | 8 (≈ 12.5 µM) | 8 (≈ 12.5 µM) | 8 (≈ 12.5 µM) |  |  | 
10 | CC(C)CCc1sc(NC(=O)c2cc(NC(=O)c3cc4ccccc4cn3)cn2C)nc1C(=O)NCCCN(C)C | 50 (≈ 86.8 µM) | 50 (≈ 86.8 µM) | > 50 | > 50 | > 50 | > 64 | > 64 | > 64 | > 64 | > 64 |  |  | 
11 | CC(C)CCn1cc(NC(=O)c2cc(NC(=O)c3cccc(Cl)c3)cn2C)cc1C(=O)Nc1cc(C(=O)NCCCN(C)C)n(C)c1 | 13 (≈ 19.6 µM) | 6 (≈ 9.05 µM) | > 50 | > 50 | > 50 | 16 (≈ 24.1 µM) | 16 (≈ 24.1 µM) | 16 (≈ 24.1 µM) | 16 (≈ 24.1 µM) | 16 (≈ 24.1 µM) |  |  | 
12 | CC(=N)Nc1cc(C(=O)Nc2cc(C(=O)Nc3nc(C(=O)NCCN4CCOCC4)c(C(C)C)s3)n(C)c2)n(C)c1 | > 50 | > 50 | > 50 | > 50 | > 50 | 64 (≈ 110 µM) | > 64 | > 64 | > 64 | > 64 |  |  | 
13 | Cn1cc(NC(=O)c2cc(NC(=O)c3ccc(/C=C/c4cnc5ccccc5c4)cc3)cn2C)cc1C(=O)NCCN1CCOCC1 [MGB-BP-3] | 3 (≈ 4.75 µM) | 25 (≈ 39.6 µM) | 50 (≈ 79.1 µM) | 25 (≈ 39.6 µM) | 50 (≈ 79.1 µM) | 0.12 (≈ 0.19 µM) | 0.25 (≈ 0.396 µM) | 0.12 (≈ 0.19 µM) | 0.25 (≈ 0.396 µM) | 0.12 (≈ 0.19 µM) | Active | Non-toxic | Non-toxic
14 | COc1cccc(/C=C/c2ccc(C(=O)Nc3cc(C(=O)Nc4cc(C(=O)NCCCN(C)C)n(C)c4)n(C)c3)cc2)c1 | 6 (≈ 10.3 µM) | > 50 | > 50 | 50 (≈ 85.8 µM) | > 50 | 6.25 (≈ 10.7 µM) | 6.25 (≈ 10.7 µM) | 6.25 (≈ 10.7 µM) | 6.25 (≈ 10.7 µM) | 6.25 (≈ 10.7 µM) |  |  | 
15 | COc1cccc(/C=C/c2cccc(C(=O)Nc3cc(C(=O)Nc4nc(C(=O)NCCCN(C)C)c(CCC(C)C)s4)n(C)c3)c2)c1 | > 50 | > 50 | > 50 | > 50 | > 50 | 32 (≈ 48.7 µM) | 32 (≈ 48.7 µM) | 32 (≈ 48.7 µM) | 32 (≈ 48.7 µM) | 32 (≈ 48.7 µM) |  |  | 
16 | Cn1cc(NC(=O)c2cc(NC(=O)c3ccc(/C=C/c4ccncc4)cc3)cn2C)cc1C(=O)NCCN1CCOCC1 | 2 (≈ 3.44 µM) | 25 (≈ 43 µM) | > 50 | > 50 | 50 (≈ 86 µM) | 0.5 (≈ 0.86 µM) | 2 (≈ 3.44 µM) | 1 (≈ 1.72 µM) | 1 (≈ 1.72 µM) | 0.5 (≈ 0.86 µM) |  |  | 
17 | CSc1ccc(/C=C/c2ccc(C(=O)Nc3cc(C(=O)Nc4cc(C(=O)NCCN5CCOCC5)n(C)c4)n(C)c3)cn2)cc1 | 6 (≈ 9.56 µM) | > 50 | > 50 | > 50 | > 50 | 0.5 (≈ 0.796 µM) | 4 (≈ 6.37 µM) | 2 (≈ 3.19 µM) | 1 (≈ 1.59 µM) | 0.5 (≈ 0.796 µM) |  |  | 
18 | CC(C)CCc1sc(NC(=O)c2cc3ccccc3cn2)nc1C(=O)Nc1cc(C(=O)NCCCN(C)C)n(C)c1 | > 50 | > 50 | > 50 | > 50 | > 50 | 32 (≈ 55.6 µM) | 32 (≈ 55.6 µM) | 32 (≈ 55.6 µM) | 32 (≈ 55.6 µM) | 32 (≈ 55.6 µM) |  |  | 
